From PubChem BioAssay
Sampled rows, rich in hits. Any-hit rate of the full collection: about 6.7%.
CSC inhib – blocks cancer stem cells; 300,000 compounds, 1.1% hits; cancer stem cell-like cells viability, luminescence; inhibition, % at 7.5 µM; in the data active means inhibition above about 75%; inconclusive means no clear call, values can overlap the other calls; tested in HMLE shEcad cells
T cruzi inh – T. cruzi replication inhibition; T. cruzi beta-gal in NIH3T3, luminescence, 90 h; inhibition, % (test concentration not listed); 300,000 compounds, 1.4% hits; AID 1885;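 active means mean inhibition across valid replicates above about 55%, limit read from the data; inconclusive means mean below that limit but half or more replicates reach it; inactive means mean below it, under half of replicates reach it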;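 further: signal also drops with host cell toxicity which is not excluded here; 0% = plate median of DMSO wells and 100% = zero luminescence signal; higher percent means less beta-gal luminescence so fewer parasites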
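Assay system: NIH/3T3 fibroblasts plus reporter T. cruzi. Amount: NIH/3T3 cells, 5,000 per well. Buffer or medium: DMEM, 2% fetal bovine serum. Doses: compound pinned at 50 nL/well, DMSO. Schedule: ≥90 h infection period, 3 h prior cell attachment. Signal: luminescent β-galactosidase signal after 60 min lysis. Read-out: parasite load inhibition, %.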
PREPL inhibitor – inhibits the human prolyl oligopeptidase-like enzyme | recombinant PREPL, fluorescence polarization activity-based probe | Q4J6C6 | AID 2751 | inhibition, % at 5.96 µM | 320,000 compounds, 0.68% hits; in the data active means inhibition above about 43%;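 further: 0% = enzyme with DMSO and 100% = wells lacking enzyme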
Target sequence (Q4J6C6 whole entry, looked up): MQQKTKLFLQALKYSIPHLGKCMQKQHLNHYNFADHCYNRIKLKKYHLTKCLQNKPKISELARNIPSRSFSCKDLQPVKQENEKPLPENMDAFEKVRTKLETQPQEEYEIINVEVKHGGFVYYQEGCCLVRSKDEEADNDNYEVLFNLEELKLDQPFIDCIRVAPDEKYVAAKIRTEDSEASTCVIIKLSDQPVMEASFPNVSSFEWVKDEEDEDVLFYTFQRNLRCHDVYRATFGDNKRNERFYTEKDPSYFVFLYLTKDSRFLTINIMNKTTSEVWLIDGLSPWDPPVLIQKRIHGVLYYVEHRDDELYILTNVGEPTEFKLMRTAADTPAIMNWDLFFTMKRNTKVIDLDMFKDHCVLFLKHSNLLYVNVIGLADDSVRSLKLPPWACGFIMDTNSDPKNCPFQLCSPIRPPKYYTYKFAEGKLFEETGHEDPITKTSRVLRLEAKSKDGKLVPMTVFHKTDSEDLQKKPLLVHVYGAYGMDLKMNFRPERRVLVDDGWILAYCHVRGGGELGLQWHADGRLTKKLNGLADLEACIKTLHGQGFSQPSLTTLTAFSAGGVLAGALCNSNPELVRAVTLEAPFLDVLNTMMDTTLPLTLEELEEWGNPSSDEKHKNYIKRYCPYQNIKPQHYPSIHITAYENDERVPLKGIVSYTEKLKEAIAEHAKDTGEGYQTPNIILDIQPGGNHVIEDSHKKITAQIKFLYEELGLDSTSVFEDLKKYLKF
CHOP inh – CHOP inhibition in unfolded protein response. CHO-K1 CHOP-promoter luciferase, tunicamycin-induced, 15-18 h. inhibition, % at 10 µM. 220,000 compounds, 3.8% hits. AID 2732;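 active means compounds that reduced the stress-induced luciferase reporter signal by more than about 70% of percent inhibition, limit read from the data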;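 further: 0% = tunicamycin plus vehicle and 100% = wells without tunicamycin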
Beta apoptosis – beta cell apoptosis inhibition. INS-1E cytokine-induced death, ATP luminescence, 48 h; percent of positive-control rescue, neutral wells zero. protection from apoptosis, % (no concentration beside the values). 300,000 compounds, 0.8% hits. AID 435005;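 active means Every replicate reaches about 75%, or at least half do and their mean reaches it too, limit read from the data; inconclusive means At least half of replicates reach the limit but their mean does not; inactive means Under half of replicates reach the limit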;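 further: 0% = cytokine-treated negative control wells and 100% = positive control rescue; higher means more ATP so stronger rescue from cytokine killing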
GRIN3A LBD mod – modulators (binders) of human NR3A ligand-binding domain. Tm shift relative to glycine control, % at 25 µM. NR3A LBD differential scanning fluorimetry, Tm shift; 0% = protein alone, 100% = glycine-bound protein. 340,000 compounds, 2.5% hits;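 active means melting temperature shift of at least 10% of the positive control shift, at one fixed dose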
Numbers without * were called inactive; u = inconclusive; x = no result given.

SMILES | CSC inhib | T cruzi inh | PREPL inhibitor | CHOP inh | Beta apoptosis | GRIN3A LBD mod
CC(=O)Cc1nsc(NC(=O)c2cn(-c3ccccc3)nc2-c2ccc(Br)cc2)n1 | 16 | -40 | -8 | 61 | -1 | 31*
Cc1ccc(NC2=C(NC(=O)c3ccccc3)C(=O)c3ccccc3C2=O)cc1Cl | 0 | -1 | 19 | -65 | 59 | 20*
COc1ccc(/C=C/c2ccncc2)cc1 | 8 | 74* | 11 | 4 | -1 | -1
O=c1c2c(nc3c(-c4cccc5ccccc45)c[nH]n13)CCC2 | 1 | -20 | 21 | 33 | -6 | 1
CC(OC(=O)CN(C)S(=O)(=O)c1ccc(Cl)cc1)C(=O)Nc1ncc(Cl)cc1Cl (configuration not stated) | -9 | -31 | 8 | -11 | -3 | 0
CCCCC1=CC2=C(c3ccco3)C(=O)C(C)(OC(=O)c3ccc(OC)cc3)C(=O)C2=CN1CC(C)C (configuration not stated) | -4 | -1 | 17 | 79* | -3 | -3
Cc1nn(C)c2ncc(C(=O)c3cc(F)ccc3O)cc12 | -11 | -18 | -4 | 21 | -2 | 0
CCCN(C(=O)CSCC(=O)Nc1cccc(C)c1)c1c(N)n(Cc2ccccc2)c(=O)[nH]c1=O | x | 5 | 1 | x | -2 | 4
O=C(COC(=O)CNS(=O)(=O)c1ccc(Br)cc1Cl)NC1CCCC1 | 1 | -3 | 14 | x | 3 | 18*
O=C(Cn1cnc2cc([N+](=O)[O-])ccc2c1=O)Nc1cccc2ccccc12 | 8 | 43 | 33 | -5 | 1 | -5
O=C(Cc1n[nH]c(=O)[nH]c1=O)N/N=C/c1c(O)ccc2ccccc12 | 3 | -3 | 5 | -1 | -4 | 0
COc1cc(/C=C(/C#N)c2nc3ccccc3[nH]2)ccc1OCC(=O)Nc1ccccc1C | 83* | x | 14 | 60 | 3 | -1
CC(C)c1ccc(C(C(C(=O)c2ccccc2)N2CCOCC2)N2CCOCC2)cc1 (configuration not stated) | x | x | x | x | x | -1
O=C(O)c1ccc2c(c1)C(=O)N(N1C(=O)c3ccccc3C1=O)C2=O | 3 | -4 | 1 | 25 | 5 | 3
COc1ccc(C(=O)n2nc(-c3ccccc3)nc2SC)cc1 | x | -4 | x | 1 | x | 17*
COc1cccc(CNC(=O)Cn2c(=O)c3cccn3c3ccccc32)c1 | -18 | 9 | -8 | x | 5 | 2
N#Cc1c(N)n(CCc2ccc(F)cc2)c2nc3ccccc3nc12 | 3 | 28 | 22 | 71* | 6 | -3
CCCn1c(=O)c(C(=O)NC(C)c2ccccc2)c(O)c2ccccc21 (configuration not stated) | 8 | 34 | -4 | x | 2 | 4
O=C1c2ccccc2C(=O)N1Cc1nc2ccccc2c(=O)n1Cc1ccco1 | -7 | -30 | 3 | x | -3 | 0
CCOc1ccc(NC(=O)Nc2cc(-c3ccccc3)sc2C(=O)OC)cc1 | u | 7 | 13 | 40 | -2 | 21*
CCC(C)N1CC(O)=C(c2nc3ccccc3[nH]2)C1=N (configuration not stated) | 6 | -9 | 3 | -23 | -3 | 7
CCOc1ccc(S(=O)(=O)NCCC(=O)NCCOc2ccccc2OC)cc1 | 10 | -6 | -9 | x | -7 | 21*
Cc1ccc(NC(=O)Nc2cccc([N+](=O)[O-])c2)cc1F | 21 | 55* | 18 | 64 | 93* | 34*
O=C(Nc1ccc(F)c(Cl)c1)C1CCCN(c2cnccn2)C1 (configuration not stated) | 4 | 61* | -9 | x | -5 | 1
Cc1ccc(NC(=O)CNc2ccc(Cl)c(Cl)c2)cc1S(=O)(=O)N(C)C | 7 | -3 | 33 | 47 | -1 | 19*
SMILES | CSC inhib | T cruzi inh | PREPL inhibitor | CHOP inh | Beta apoptosis | GRIN3A LBD mod
Cc1ccc(N2C(=O)CC(Cc3cccc(C)c3)C2=O)cc1 (configuration not stated) | -12 | 12 | -6 | 15 | 2 | -2
C=C(C)COc1ccc(-c2nc(N)nc(C)c2-c2ccc(OC)cc2)c(O)c1 | 9 | 48 | 27 | 92* | -2 | -12
Cc1cc(C)n(CC(=O)N/N=C/c2cc(Br)cc([N+](=O)[O-])c2O)n1 | 34 | 65* | 5 | 15 | -2 | -6
Cc1ccc(N=C2NC(=O)S/C2=C\c2ccco2)cc1 | 3 | 0 | -4 | 100* | 7 | -1
O=C(Nc1ccccc1F)c1oc2ccccc2c1NC(=O)C1CC1 | -16 | 4 | -3 | x | 8 | 0
OC1(c2cccc(C(F)(F)F)c2)CCN(c2ncnc3c2[nH]c2ccccc23)CC1 | 28 | 44 | 29 | 71* | 31 | 3
CCN(C(=O)COC(=O)/C=C/c1nc2ccccc2s1)c1c(N)n(Cc2ccccc2)c(=O)[nH]c1=O | x | x | x | x | x | 0
C/C(=N\NC(=O)c1ccc(Cl)c(Cl)c1)c1ccc(Br)s1 | -10 | 70* | 1 | 67 | 24 | -3
Cc1cccc2c(N)c3c(nc12)CCCC3 (tested in a mixture with another compound) | x | x | x | -2 | x | 0
COc1cccc(-c2ncc3ccccc3c2COC(=O)c2ccc(C(C)(C)C)cc2)c1 | 24 | x | 9 | x | 15 | 2
COc1cccc(-c2nc(-c3ccc(NC(=O)c4ccncc4)cc3)no2)c1 | x | -1 | -20 | 30 | 8 | 24*
Cc1cc(-c2ccc(N=Nc3c(S(=O)(=O)O)cc4cc(S(=O)(=O)O)cc(N)c4c3O)c(C)c2)ccc1N=Nc1c(S(=O)(=O)O)cc2cc(S(=O)(=O)O)cc(N)c2c1O | 65 | x | 24 | x | 77* | x
CC(OC(=O)C1CCN(c2ccc(C(F)(F)F)cn2)CC1)C(=O)Nc1cccc([N+](=O)[O-])c1 (configuration not stated) | x | x | 16 | x | 1 | 8
COc1ccc(C(=O)NC(=S)NNC(=O)c2cnccn2)cc1 | 88* | 22 | 3 | 39 | 77* | -1
COc1ccc(OC)c(-n2nnnc2SCC(=O)NCc2ccc3c(c2)OCO3)c1 | -5 | -13 | -5 | 17 | -17 | 11*
CCN(CC)CCN(Cc1cc2cc(C)ccc2[nH]c1=O)C(=O)Nc1ccccc1OC | -7 | 9 | -5 | 1 | 5 | -1
Cc1ccc(CNCC(O)(c2ccc(F)cc2)c2ccc(F)cc2)cc1 | 16 | 37 | -42 | 86* | -2 | -1
O=C(CN1CCN(c2ccccc2)CC1)Nc1ccc(-n2cnnn2)cc1 | -5 | -4 | 0 | 9 | -4 | 2
CCOC(=O)c1sc2nc(CC(=O)OC)nc(N3CCN(c4ccc(OC)cc4)CC3)c2c1C | 23 | 63* | 48* | 16 | -3 | -14
Oc1[nH]c2ccccc2c1N=NC(=S)NCC1CCCO1 (configuration not stated) | -3 | -20 | -3 | 1 | 3 | 6
CC(=O)Oc1ccc([C@@H]2COc3c(ccc4c3C=CC(C)(C)O4)C2)c(OC(C)=O)c1 | -6 | 0 | 16 | x | -2 | -2
Oc1ccc(N=Nc2ccc3c(c2)OCO3)c2ccccc12 | 140* | u | 4 | 101* | 99* | x
NNC(=O)c1cc(-c2cccs2)nc2ccccc12 | 1 | -26 | -8 | 17 | -4 | 1
C=CCn1c(SCC(=O)N2CCN(c3ccccc3)CC2)nc2c([nH]c3ccccc32)c1=O | 7 | -21 | 41 | x | 8 | 2
CC(=O)Nc1ccc(CCNC(=O)c2ccc3ccccc3c2O)cc1 | x | x | x | x | x | 24*
